Here are results for one compound from ChEMBL document CHEMBL1212693, “Dorsomorphin inhibits BMP signals required for embryogenesis and iron metabolism” (Nat Chem Biol, 2008).

Data set [1] concerns Danio rerio. Put plainly: Inhibition of iron-dextran conjugate-induced hepcidin mRNA expression in zebrafish at 23 ug/g, ip by qRT-PCR analysis. In kind it is functional, organism-based. In a few lines:
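Adult zebrafish under tricaine were injected intraperitoneally with 10 µl iron-dextran (100 mg ml−1) plus compound (23 µg g−1) or DMSO vehicle; controls received dextran. Livers were taken 3 h later and RNA was extracted with Trizol. Hepcidin mRNA was measured by qRT-PCR and normalised to liver fatty acid binding protein mRNA, with n = 4 per group.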
In general terms: Real-time PCR tracks product formation cycle by cycle.

Data set [2] has as its system Mus musculus. The data set can be described thus: Inhibition of iron-dextran conjugate-induced hepcidin mRNA expression in C57BL/6 mouse at 10 mg/kg, iv after 6 hrs by qRT-PCR analysis. In kind it is functional, organism-based. Set-up: dose 10 mg/kg.
Data set [3] in a line: (§1) Inhibition of BMPR1-mediated Smad-5 phosphorylation in BMP4-stimulated mouse PASMC treated 30 mins before BMP4 challenge measured after 30 mins by immunoblot analysis. Summed up: (§2)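 Mouse PASMCs were held 24 h in RPMI with 0.5% FCS. They were preincubated 30 min with test agent, noggin or vehicle, then exposed to recombinant BMP4 for 30 min. SDS lysates were immunoblotted for phospho-SMAD1/5/8 and bands quantified by phosphorimager. Dose-dependence was fitted as a Hill plot.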
(A western blot detects proteins with antibodies after separation by electrophoresis.)

Data set [4] is filed under the species Mus musculus. The description is as §1. Summed up:
as §2

A short description of data set [5]: (§3) Inhibition of BMPR1-mediated Smad-8 phosphorylation in BMP4-stimulated mouse PASMC treated 30 mins before BMP4 challenge measured after 30 mins by immunoblot analysis. In a few lines:
as §2

The species named for data set [6] is Mus musculus. Described as §3. In a few lines: as §2
The species entered for data set [7] is Mus musculus. Put plainly: Inhibition of BMPR1-mediated MAPK p38 phosphorylation in BMP4-stimulated mouse PASMC treated 30 mins before BMP4 challenge measured after 30 mins by immunoblot analysis. Summed up:
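Mouse PASMCs were held 24 h in 0.5% FCS RPMI, preincubated 30 min with a dose range of compound, then stimulated 30 min with BMP4. Phospho-SMAD1/5/8 and phospho-p38 were detected by immunoblot and quantitated by phosphorimager (RLU). IC50 was derived from a Hill plot of phospho-SMAD1/5/8 inhibition.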

The species entered for data set [8] is Mus musculus. Put plainly: Inhibition of BMPR1-mediated Smad-5 phosphorylation in BMP4-stimulated mouse PASMC at 100 to 200 ng/ml treated 30 mins before BMP4 challenge measured after 30 mins by immunoblot analysis. Summed up:
as §2

For data set [9], the species on record is Mus musculus. The data set can be described thus: Inhibition of BMPR1-mediated Smad-8 phosphorylation in BMP4-stimulated mouse PASMC at 4 uM treated 30 mins before BMP4 challenge measured after 30 mins by immunoblot analysis. Summed up: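 Wild-type mouse PASMCs were kept in RPMI with 0.5% FCS for 24 h. They were preincubated with compound or vehicle for 30 min, then stimulated for 30 min with recombinant BMP2, BMP4, BMP6 or BMP7 at 10 ng ml−1. Lysates in SDS buffer were immunoblotted with anti-phospho-SMAD1/5/8. Total SMAD1 and α-tubulin served as loading controls, and bands were quantified by phosphorimager.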

The species named for data set [10] is Mus musculus. The data set can be described thus: Inhibition of activin receptor-mediated Smad-2 phosphorylation in activin-stimulated mouse PASMC at => 10 uM treated 30 mins before activin challenge measured after 30 mins by immunoblot analysis. In a few lines:
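PASMCs serum-starved 24 h (0.5% FCS RPMI) were pretreated 30 min with compound at 0.1–20 µM or vehicle. They were then stimulated 30 min with recombinant TGF-β1 or activin A. Phospho-SMAD2 was detected by immunoblot of SDS lysates, and phosphorimager quantification was used.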

Data set [11] is filed under the species Mus musculus. Put plainly: Inhibition of BMPR1-mediated Smad-5 phosphorylation in BMP4-stimulated mouse BMPR2 deficient PASMC at 4 uM treated 30 mins before BMP4 challenge measured after 30 mins by immunoblot analysis.
The species entered for data set [12] is Mus musculus. The data set can be described thus: Inhibition of BMPR1-mediated Smad-1 phosphorylation in BMP7-stimulated mouse BMPR2 deficient PASMC at 4 uM treated 30 mins before BMP7 challenge measured after 30 mins by immunoblot analysis. Summed up:
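PASMCs (wild-type or BMPR-II–deficient) were kept 24 h in RPMI with 0.5% FCS, preincubated 30 min with compound or vehicle, then stimulated 30 min with recombinant BMP (10 ng ml−1). Extracts in SDS-lysis buffer were immunoblotted for phospho-SMAD1/5/8, with total SMAD1 and α-tubulin as loading controls. Bands were quantitated by phosphorimager.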

Data set [13] is filed under the species Mus musculus. Put plainly: Inhibition of ALK2-mediated Smad-1 phosphorylation in BMPR2 deficient mouse PASMC at 10 uM by immunoblot analysis. Summed up: (§4)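 BMPR-II–deficient mouse PASMCs (RPMI, 10% FBS) transiently transfected with constitutively active ALK2, ALK3 or ALK6 cDNA, or plasmid-only control. Incubated with or without compound (10 µM). Extracts lysed in SDS buffer, run on SDS-PAGE and immunoblotted for phospho-SMAD1/5/8; quantitated by phosphorimager.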

The species named for data set [14] is Mus musculus. Put plainly: Inhibition of ALK2-mediated Smad-5 phosphorylation in BMPR2 deficient mouse PASMC at 10 uM by immunoblot analysis. Summed up: as §4
For data set [15], the species on record is Mus musculus. Put plainly: Inhibition of ALK3-mediated Smad-1 phosphorylation in BMPR2 deficient mouse PASMC at 10 uM by immunoblot analysis. Summed up: as §4
The species entered for data set [16] is Mus musculus. Put plainly: Inhibition of ALK3-mediated Smad-8 phosphorylation in BMPR2 deficient mouse PASMC at 10 uM by immunoblot analysis. Summed up:
as §4

For data set [17], the system named is C2C12. Put plainly: Cytotoxicity against mouse C2C12 cells at 4 uM by Cell Titer Glo assay. The note with it: c2c12, 4 µM. In kind it is cell-based. Summed up:
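C2C12 cells seeded at 2,000 cells/well in DMEM with 2% FBS and treated in quadruplicate with BMP ligands plus compound or vehicle. Viability measured by Cell-titer Glo after 5 d culture, using replicate wells treated identically to those for alkaline phosphatase.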

The species named for data set [18] is Danio rerio. Put plainly: Inhibition of BMPR1 in zebrafish assessed as penetrance of moderate embryonic axis dorsalization at 10 uM treated at 4 to 8 hrs post-fertilization measured at 48 hrs. Set-up: scale not given: the % may be the effect or the level left. Summed up: (§5)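 Compound added at the stated times and concentrations. Gross morphology scored visually at up to 48 h.p.f. for dorsalization of the embryonic axis.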

For data set [19], the species on record is Danio rerio. The data set can be described thus: Inhibition of BMPR1 in zebrafish assessed as penetrance of normal embryonic axis dorsalization at 10 uM treated at 6 to 8 hrs post-fertilization measured at 48 hrs. Set-up: scale not given: the % may be the effect or the level left.
For data set [20], the species on record is Danio rerio. The data set can be described thus: Inhibition of BMPR1 in zebrafish assessed as severity of embryonic axis dorsalization at 0.5 uM treated at 3 hrs post-fertilization measured at 48 hrs. Set-up: scale not given: the % may be the effect or the level left.
Data set [21] is filed under the species Danio rerio. Put plainly: Inhibition of BMPR1 in zebrafish assessed as penetrance of mild embryonic axis dorsalization at 5 uM treated at 3 hrs post-fertilization measured at 48 hrs. Set-up: scale not given: the % may be the effect or the level left. Summed up:
as §5

The species entered for data set [22] is Danio rerio. The data set can be described thus: Inhibition of BMPR1 in zebrafish assessed as increase in pax2a expression at 10 uM treated at 12 hrs post-fertilization measured at 48 hrs.
The species entered for data set [23] is Danio rerio. The data set can be described thus: Inhibition of BMPR1 in zebrafish assessed as severity of embryonic axis dorsalization at 10 uM treated continuously from 2 hrs post-fertilization measured after 48 hrs. Set-up: scale not given: the % may be the effect or the level left.
For data set [24], the species on record is Danio rerio. Put plainly: Inhibition of BMPR1 in zebrafish assessed as penetrance of mild embryonic axis dorsalization at 10 uM treated continuously from 6 hrs post-fertilization measured at 48 hrs. Set-up: scale not given: the % may be the effect or the level left. Summed up:
as §5

Broadly, the IC50 is the concentration needed to halve the response being measured.

Active and inactive are the calls of the source. No cut-off for these calls is given here.

For the compound `c1cc(-c2cnn3cc(-c4ccc(OCCN5CCCCC5)cc4)cnc23)ccn1` [DORSOMORPHIN], the inhibition entry in data set [1], in [2], in data set [8], in data set [9], in [10] and in [11] was “Active” each time. Besides, the inhibition entry in [12], in data set [13], in data set [14], in data set [15] and in data set [16] was “Active” each time. In addition, the IC50 in data set [3] and in data set [5] was 0.47 µM in each case. For the same compound, the inhibition entry in data set [4] and in [6] was “Dose-dependent effect” each time. In addition, the inhibition result in data set [7] is “inactive”. Moreover, the Activity entry was “Non-toxic” in [17]; 35% in data set [18]; 0% in data set [19]; 0% in data set [20]; 19% in [21]; 100% in [23]. In data set [24], the Activity stood at 22%. Besides, in data set [22], the result was Active.
